Measured values taken from ChEMBL document CHEMBL1649062, “Integration of lead optimization with crystallography for a membrane-bound ion channel target: discovery of a new class of AMPA receptor positive allosteric modulators” (J Med Chem, 2011).
≈ marks a conversion by molar mass, not a printed value. Calls of active or inactive are those of the source. The calls are words filed in the database; no cut-off is given here.

What was measured:
Sus scrofa = experiment: Hepatic blood flow in Gottingen minipig at 0.5 mg/kg, iv and 1 mg/kg, po; type: ADME, organism-based, Liver; conditions: pig, in vivo
Summary of the method: (§1)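 Male animals, n = 3 per species, given single iv and oral doses. Values are mean and range. Blood clearance is also expressed as % of liver blood flow, taken as (mL/min)/kg: rat 85, dog 31, minipig 30, cynomolgus monkey 44.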

[1] = Cmax in cynomolgus monkey at 1 mg/kg, po; type: ADME, organism-based, Macaca fascicularis; set-up: dose 1 mg/kg, route oral; conditions: in vivo
[2] = Half life in Swiss Beagle dog at 0.5 mg/kg, po; type: ADME, organism-based, Canis lupus familiaris; set-up: dose 0.5 mg/kg, route oral; conditions: in vivo
[3] = target: Voltage-gated inwardly rectifying potassium channel KCNH2 (Homo sapiens, UniProt Q12809); experiment: Inhibition of human ERG at 10 uM
Voltage-gated inwardly rectifying potassium channel KCNH2, sequence (Q12809 whole entry): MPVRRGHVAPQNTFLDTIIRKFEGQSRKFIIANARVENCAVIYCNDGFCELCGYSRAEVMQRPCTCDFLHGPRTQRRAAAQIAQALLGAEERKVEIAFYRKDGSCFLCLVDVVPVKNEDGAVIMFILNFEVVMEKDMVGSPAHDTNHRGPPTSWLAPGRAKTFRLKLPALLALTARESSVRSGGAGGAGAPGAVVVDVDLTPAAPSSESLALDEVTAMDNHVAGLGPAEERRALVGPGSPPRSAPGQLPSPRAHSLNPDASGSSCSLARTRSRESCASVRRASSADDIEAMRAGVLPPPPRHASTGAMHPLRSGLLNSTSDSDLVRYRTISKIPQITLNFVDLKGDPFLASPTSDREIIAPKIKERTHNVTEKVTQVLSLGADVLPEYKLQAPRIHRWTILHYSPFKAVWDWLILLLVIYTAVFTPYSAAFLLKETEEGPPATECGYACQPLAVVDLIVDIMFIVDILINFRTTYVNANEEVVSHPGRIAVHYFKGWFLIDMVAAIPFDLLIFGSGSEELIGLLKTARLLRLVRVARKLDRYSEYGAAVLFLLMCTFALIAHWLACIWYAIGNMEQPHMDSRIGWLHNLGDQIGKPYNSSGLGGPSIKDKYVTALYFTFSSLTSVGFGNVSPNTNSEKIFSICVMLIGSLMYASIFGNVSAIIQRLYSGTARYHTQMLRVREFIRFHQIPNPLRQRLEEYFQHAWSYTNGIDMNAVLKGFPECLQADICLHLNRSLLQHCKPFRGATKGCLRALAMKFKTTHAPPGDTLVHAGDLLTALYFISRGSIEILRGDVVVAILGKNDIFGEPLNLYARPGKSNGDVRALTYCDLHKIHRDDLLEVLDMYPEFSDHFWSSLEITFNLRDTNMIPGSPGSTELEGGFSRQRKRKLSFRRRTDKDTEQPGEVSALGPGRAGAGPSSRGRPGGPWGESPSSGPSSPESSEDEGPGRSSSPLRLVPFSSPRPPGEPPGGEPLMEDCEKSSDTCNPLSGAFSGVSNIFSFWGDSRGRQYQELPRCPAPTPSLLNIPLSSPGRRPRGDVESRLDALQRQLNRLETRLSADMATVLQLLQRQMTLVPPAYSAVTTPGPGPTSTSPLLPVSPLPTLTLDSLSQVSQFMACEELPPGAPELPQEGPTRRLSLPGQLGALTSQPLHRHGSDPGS
Summary of the method: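 hERG tail current recorded from stably transfected cells, compound at a nominal 10 μM (stated as 3.6 μg/mL).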

Rattus norvegicus [4] = experiment: Hepatic blood flow in Sprague-Dawley rat at 2.5 mg/kg, iv and 3 mg/kg, po; type: ADME, organism-based, Liver; conditions: in vivo; summary of the method: as §1
[5] = Intrinsic clearance in cryopreserved dog hepatocytes assessed per gram of tissue; type: ADME, cell-based, Canis lupus familiaris, Liver, Hepatocyte
Summary of the method: (§2)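 Cryopreserved hepatocytes at 70 000 cells/mL; intrinsic clearance expressed per gram of liver; single determination (human also n = 3).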

in vivo [6] = conditions: Sprague-Dawley, rat, po, 3 mg/kg
[7] = Oral bioavailability in Swiss Beagle dog at 0.5 mg/kg; type: ADME, organism-based, Canis lupus familiaris; conditions: in vivo
Summary of the method: (§3)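 Male animals, n = 3 per species, given single iv and oral doses: Sprague-Dawley rat 2.5 iv / 3 po mg/kg; beagle dog 0.25 / 0.5; Göttingen minipig 0.5 / 1; cynomolgus monkey 0.25 / 1. Blood sampled; Vss from iv; bioavailability and Vss as mean [range]; Tmax as median [range].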

[8] = Volume of distribution at steady state in Swiss Beagle dog at 0.25 mg/kg, iv and 0.5 mg/kg, po; type: ADME, organism-based, Canis lupus familiaris; conditions: in vivo, read-out: Vdss; summary of the method: as §3
[9] = Kinetic solubility of the compound in phosphate buffered saline of pH 7.4; type: physicochemical
Summary of the method: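 Kinetic solubility: 10 mM DMSO stock, 5 μL diluted to 100 μL with pH 7.4 phosphate-buffered saline, equilibrated 1 h at room temperature, filtered, filtrate quantified by calibrated flow-injection chemiluminescent nitrogen detection.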

[10] = Intrinsic clearance in cryopreserved minipig hepatocytes assessed per gram of tissue; type: ADME, cell-based, Sus scrofa, Liver, Hepatocyte; conditions: pig; summary of the method: as §2
Glutamate receptor 2 = Glutamate receptor 2 (Homo sapiens, UniProt P42262); experiment: Allosteric modulation of human recombinant GluA2 receptor flip isoform expressed in HEK293 cells at 100 nM by whole cell patch-clamp electrophysiology; type: cell-based
Glutamate receptor 2, sequence (P42262 whole entry, canonical isoform): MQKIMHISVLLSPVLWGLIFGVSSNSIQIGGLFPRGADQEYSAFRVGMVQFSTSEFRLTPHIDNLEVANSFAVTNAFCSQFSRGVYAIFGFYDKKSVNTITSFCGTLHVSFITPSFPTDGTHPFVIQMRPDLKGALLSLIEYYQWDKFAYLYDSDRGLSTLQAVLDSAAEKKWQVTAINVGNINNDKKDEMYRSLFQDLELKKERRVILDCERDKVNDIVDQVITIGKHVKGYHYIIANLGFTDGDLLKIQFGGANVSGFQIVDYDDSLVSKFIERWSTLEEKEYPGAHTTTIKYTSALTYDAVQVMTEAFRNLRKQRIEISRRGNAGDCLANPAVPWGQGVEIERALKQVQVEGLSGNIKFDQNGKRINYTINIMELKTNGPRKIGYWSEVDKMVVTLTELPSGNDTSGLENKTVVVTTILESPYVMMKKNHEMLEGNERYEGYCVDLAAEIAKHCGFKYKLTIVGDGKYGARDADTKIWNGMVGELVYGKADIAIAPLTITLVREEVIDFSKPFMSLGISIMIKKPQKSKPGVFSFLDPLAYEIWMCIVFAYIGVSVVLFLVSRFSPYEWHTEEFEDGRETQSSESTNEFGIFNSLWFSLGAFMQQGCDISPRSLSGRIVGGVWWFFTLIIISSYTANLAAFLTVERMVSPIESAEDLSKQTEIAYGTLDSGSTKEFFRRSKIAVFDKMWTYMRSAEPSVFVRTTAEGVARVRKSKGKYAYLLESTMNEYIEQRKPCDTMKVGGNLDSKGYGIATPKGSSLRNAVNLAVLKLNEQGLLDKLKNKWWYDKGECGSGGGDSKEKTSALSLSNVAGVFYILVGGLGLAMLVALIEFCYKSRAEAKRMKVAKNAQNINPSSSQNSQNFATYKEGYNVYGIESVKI
Summary of the method: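 Perforated-patch (amphotericin B) voltage clamp of HEK293 cells stably expressing human GluA2 flip (unedited) homotetramers, held at -60 mV. Extracellular solution in mM: 140 NaCl, 2 KCl, 1 MgCl2, 2 CaCl2, 12 HEPES, 10 D-glucose, pH 7.35. Currents evoked by 1 mM glutamate; compound at 100 nM or 10 μM. Read-out is percent increase in charge transfer (area under curve).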

[11] = Oral bioavailability in cynomolgus monkey at 1 mg/kg; type: ADME, organism-based, Macaca fascicularis; conditions: in vivo; summary of the method: as §3
[12] = Tmax in cynomolgus monkey at 1 mg/kg, po; type: ADME, organism-based, Macaca fascicularis; set-up: dose 1 mg/kg, route oral; conditions: in vivo; summary of the method: as §3
Canis familiaris = experiment: Hepatic blood flow in Swiss Beagle dog at 0.25 mg/kg, iv and 0.5 mg/kg, po; type: ADME, organism-based, Canis lupus familiaris, Liver; conditions: in vivo; summary of the method: as §1
[13] = Cmax in rat at 3 mg/kg, po; type: ADME, organism-based; set-up: dose 3 mg/kg, route oral; conditions: in vivo
[14] = Half life in Swiss Beagle dog at 0.25 mg/kg, iv; type: ADME, organism-based, Canis lupus familiaris; set-up: dose 0.25 mg/kg, route intravenous; conditions: in vivo; summary of the method: as §1
[15] = Clearance in Gottingen minipig at 0.5 mg/kg, iv and 1 mg/kg, po; type: ADME, organism-based, Sus scrofa; conditions: pig, in vivo; summary of the method: as §1
[16] = Half life in Gottingen minipig at 0.5 mg/kg, iv; type: ADME, organism-based, Sus scrofa; set-up: dose 0.5 mg/kg, route intravenous; conditions: pig, in vivo; summary of the method: as §1
[17] = Intrinsic clearance in cryopreserved rhesus monkey hepatocytes assessed per gram of tissue; type: ADME, Macaca mulatta, Liver, Hepatocyte
Rattus norvegicus [18] = experiment: Cognitive enhancing effect in Lister Hooded rat assessed as reversal of 24 hrs delay-induced cognitive deficit at 0.1 mg/kg, ip by novel object recognition test
[19] = Clearance in Swiss Beagle dog at 0.25 mg/kg, iv and 0.5 mg/kg, po; type: ADME, organism-based, Canis lupus familiaris; conditions: in vivo; summary of the method: as §1
Cynomolgus monkey = experiment: Hepatic blood flow in cynomolgus monkey at 0.25 mg/kg, iv and 1 mg/kg, po; type: ADME, organism-based, Macaca fascicularis, Liver; conditions: in vivo; summary of the method: as §1
[20] = Tmax in Gottingen minipig at 1 mg/kg, po; type: ADME, organism-based, Sus scrofa; set-up: dose 1 mg/kg, route oral; conditions: pig, in vivo; summary of the method: as §3
[21] = Half life in Gottingen minipig at 1 mg/kg, po; type: ADME, organism-based, Sus scrofa; set-up: dose 1 mg/kg, route oral; conditions: pig, in vivo
[22] = Tmax in Sprague-Dawley rat at 3 mg/kg, po; type: ADME, organism-based; set-up: dose 3 mg/kg, route oral; conditions: in vivo; summary of the method: as §3
[23] = Clearance in rat at 3 mg/kg, po; type: ADME, organism-based; set-up: dose 3 mg/kg, route oral; conditions: in vivo
Summary of the method: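 Rats dosed orally at 3 mg/kg; blood sampled via the hepatic portal vein and heart. Estimated clearance derived from in vivo hepatic extraction, taking rat liver blood flow as 85 (mL/min)/kg.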

[24] = Half life in cynomolgus monkey at 0.25 mg/kg, iv; type: ADME, organism-based, Macaca fascicularis; set-up: dose 0.25 mg/kg, route intravenous; conditions: in vivo; summary of the method: as §1
[25] = AUC ( 0 to t) in rat at 3 mg/kg, po; type: ADME, organism-based, Plasma; set-up: dose 3 mg/kg, route oral; conditions: plasma
in vivo [26] = conditions: rat, brain and blood, po, 3 mg/kg
Rattus norvegicus [27] = experiment: Cognitive enhancing effect in Wistar rat assessed as reversal of scopolamine-induced amnesic deficit at 10 to 30 mg/kg, ip by passive avoidance test
Rattus norvegicus [28] = experiment: Cognitive enhancing effect in Lister Hooded rat assessed as reversal of 24 hrs delay-induced cognitive deficit at 0.3 mg/kg, ip by novel object recognition test
Hepatocyte = experiment: Intrinsic clearance in cryopreserved human hepatocytes assessed per gram of tissue; type: ADME, cell-based, Liver; summary of the method: as §2
[29] = Volume of distribution at steady state in Sprague-Dawley rat at 2.5 mg/kg, iv and 3 mg/kg, po; type: ADME, organism-based; conditions: in vivo, read-out: Vdss; summary of the method: as §3
[30] = Cmax in Sprague-Dawley rat at 3 mg/kg, po; type: ADME, organism-based; set-up: dose 3 mg/kg, route oral; conditions: in vivo
Brain = experiment: Drug level in Lister Hooded rat assessed per gram of tissue at 3 mg/kg, ip; type: ADME, organism-based; set-up: dose 3 mg/kg, route intraperitoneal; conditions: in vivo
Summary of the method: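 Male Lister Hooded rats (n = 9-12/group) tested for reversal of a 24 h delay-induced deficit in novel object recognition. Significant doses flagged. Brain concentrations measured in the study animals at the end of the test.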

QH (Sus scrofa): 77%
Cmax [1]: 5 ng/mL
half-life [2]: 54 min
QH (Rattus norvegicus [4]): 47%
CL [5]: 2.6 mL/min/g
bioavailability (in vivo [6]): 54%
bioavailability [7]: 12%
Vd [8]: 3.4 L/kg
solubility kinetic [9]: 133 µg/mL (≈ 366 µM)
CL [10]: 7 mL/min/g
Activity (Glutamate receptor 2): 21%
bioavailability [11]: 2%
Tmax [12]: 60 min
QH (Canis familiaris): 100%
Cmax [13]: 228 ng/mL
half-life [14]: 78 min
clearance [15]: 23 mL/min/kg
half-life [16]: 96 min
CL [17]: > 50 mL/min/g
clearance [19]: 32 mL/min/kg
QH (Cynomolgus monkey): 86%
Tmax [20]: 30 min
half-life [21]: 270 min
Tmax [22]: 30 min
CL/F [23]: 12 mL/min/kg
half-life [24]: 30 min
AUC(0-t) [25]: 472 ng·h/mL
Kp (in vivo [26]): 1.5
CL (Hepatocyte): 1.2 mL/min/g
Vd [29]: 4.8 L/kg
Cmax [30]: 245 ng/mL
Drug uptake (Brain): 542 ng/g
Structure (SMILES): O=C(c1ccc(-n2nc(C(F)(F)F)c3c2CCCC3)cc1)N1CCCC1
inhibition (INH) [3]: Not Active
Activity (Rattus norvegicus [18]): Active
Activity (Rattus norvegicus [27]): Active
Activity (Rattus norvegicus [28]): Active
